Calls of active or inactive are those of the source.
Experiments:
Mus musculus [1] = test: Neurotoxicity in mouse assessed as motor impairment at 30 mg/kg, ip after 0.5 hrs by rotarod test; format: toxicity, organism-based; design: dose 30 mg/kg, route intraperitoneal; details: in vivo
Outline: (§1)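 Swiss albino mice (20-24 g) were dosed ip with a suspension in 30% aqueous PEG 400 and tested 0.5 h or 4 h later. They were placed on a knurled wooden rod 1 inch in diameter, rotating at 6 rpm. Toxicity meant failure to stay on the rod for at least 1 min in each of three trials. Scored as number toxic/number tested (4 mice at 0.5 h, 2 at 4 h).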

Mus musculus [2] = test: Neurotoxicity in mouse assessed as motor impairment at 100 mg/kg, ip after 0.5 hrs by rotarod test; format: toxicity, organism-based; design: dose 100 mg/kg, route intraperitoneal; details: in vivo; outline: as §1
Mus musculus [3] = test: Neurotoxicity in mouse assessed as motor impairment at 300 mg/kg, ip after 0.5 hrs by rotarod test; format: toxicity, organism-based; design: dose 300 mg/kg, route intraperitoneal; details: in vivo; outline: as §1
Mus musculus [4] = test: Neurotoxicity in mouse assessed as motor impairment at 30 mg/kg, ip after 4 hrs by rotarod test; format: toxicity, organism-based; design: dose 30 mg/kg, route intraperitoneal; details: in vivo; outline: as §1
Mus musculus [5] = test: Neurotoxicity in mouse assessed as motor impairment at 100 mg/kg, ip after 4 hrs by rotarod test; format: toxicity, organism-based; design: dose 100 mg/kg, route intraperitoneal; details: in vivo; outline: as §1
Mus musculus [6] = test: Neurotoxicity in mouse assessed as motor impairment at 300 mg/kg, ip after 4 hrs by rotarod test; format: toxicity, organism-based; design: dose 300 mg/kg, route intraperitoneal; details: in vivo; outline: as §1
Mus musculus [7] = test: Anticonvulsant activity in mouse assessed as protection against maximal electroshock-induced seizures at 30 mg/kg, ip after 0.5 hrs; format: functional, organism-based; design: dose 30 mg/kg
Outline: (§2)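 Swiss albino mice (20-24 g) received an ip suspension in 30% aqueous PEG 400 and were tested 0.5 h and 4 h after dosing. Shock was delivered through corneal electrodes from a constant current unit, with 0.9% saline dropped into the eyes first. Protection meant abolition of the hind limb tonic extension. Scored as number protected/number tested, one mouse per dose and time.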

Mus musculus [8] = test: Anticonvulsant activity in mouse assessed as protection against maximal electroshock-induced seizures at 100 mg/kg, ip after 0.5 hrs; format: functional, organism-based; design: dose 100 mg/kg; outline: as §2
Mus musculus [9] = test: Anticonvulsant activity in mouse assessed as protection against maximal electroshock-induced seizures at 300 mg/kg, ip after 0.5 hrs; format: functional, organism-based; design: dose 300 mg/kg; outline: as §2
Mus musculus [10] = test: Anticonvulsant activity in mouse assessed as protection against maximal electroshock-induced seizures at 30 mg/kg, ip after 4 hrs; format: functional, organism-based; design: dose 30 mg/kg; outline: as §2
Mus musculus [11] = test: Anticonvulsant activity in mouse assessed as protection against maximal electroshock-induced seizures at 100 mg/kg, ip after 4 hrs; format: functional, organism-based; design: dose 100 mg/kg; outline: as §2
Mus musculus [12] = test: Anticonvulsant activity in mouse assessed as protection against maximal electroshock-induced seizures at 300 mg/kg, ip after 4 hrs; format: functional, organism-based; design: dose 300 mg/kg; outline: as §2
Mus musculus [13] = test: Anticonvulsant activity in mouse assessed as protection against subcutaneous pentylenetetrazole-induced seizures at 30 mg/kg, ip after 0.5 hrs; format: functional, organism-based; design: dose 30 mg/kg
Outline: (§3)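 Swiss albino mice (20-24 g) were dosed ip with a suspension in 30% aqueous PEG 400 and challenged 0.5 h or 4 h later. Protection meant no threshold seizure (clonic spasms lasting at least 5 s). Scored as number protected/number tested, one mouse per dose and time.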

Mus musculus [14] = test: Anticonvulsant activity in mouse assessed as protection against subcutaneous pentylenetetrazole-induced seizures at 100 mg/kg, ip after 0.5 hrs; format: functional, organism-based; design: dose 100 mg/kg; outline: as §3
Mus musculus [15] = test: Anticonvulsant activity in mouse assessed as protection against subcutaneous pentylenetetrazole-induced seizures at 300 mg/kg, ip after 0.5 hrs; format: functional, organism-based; design: dose 300 mg/kg; outline: as §3
Mus musculus [16] = test: Anticonvulsant activity in mouse assessed as protection against subcutaneous pentylenetetrazole-induced seizures at 30 mg/kg, ip after 4 hrs; format: functional, organism-based; design: dose 30 mg/kg; outline: as §3
Mus musculus [17] = test: Anticonvulsant activity in mouse assessed as protection against subcutaneous pentylenetetrazole-induced seizures at 300 mg/kg, ip after 4 hrs; format: functional, organism-based; design: dose 300 mg/kg; outline: as §3
Mus musculus [18] = test: Anticonvulsant activity in mouse assessed as protection against subcutaneous pentylenetetrazole-induced seizures at 100 mg/kg, ip after 4 hrs; format: functional, organism-based; design: dose 100 mg/kg; outline: as §3

Row | SMILES | Activity (Mus musculus [1]) | Activity (Mus musculus [2]) | Activity (Mus musculus [3]) | Activity (Mus musculus [4]) | Activity (Mus musculus [5]) | Activity (Mus musculus [6]) | Activity (Mus musculus [7]) | Activity (Mus musculus [8]) | Activity (Mus musculus [9]) | Activity (Mus musculus [10]) | Activity (Mus musculus [11]) | Activity (Mus musculus [12]) | Activity (Mus musculus [13]) | Activity (Mus musculus [14]) | Activity (Mus musculus [15]) | Activity (Mus musculus [16]) | Activity (Mus musculus [17]) | Activity (Mus musculus [18])
1 | CCCC(CCC)C(=O)[O-].[Na+] [VALPROATE SODIUM] | Non-toxic | Non-toxic | Non-toxic | Non-toxic | Non-toxic | Non-toxic | inactive | inactive | Active | inactive | inactive | inactive | inactive | inactive | Active | inactive | inactive | inactive
2 | Cc1ccc(C(=O)O/N=C(\Cn2ccnc2)c2ccc3ccccc3c2)cc1 | Non-toxic | Non-toxic | Non-toxic | Non-toxic | Non-toxic | Non-toxic | inactive | Active | Active | inactive | inactive | inactive | inactive | Active | Active | inactive | Active | inactive
3 | Cl.O=C(O/N=C(\Cn1ccnc1)c1ccc2ccccc2c1)c1ccc(-c2ccccc2)cc1 | Non-toxic | Non-toxic | Non-toxic | Non-toxic | Non-toxic | Non-toxic | inactive | inactive | inactive | inactive | inactive | Active | inactive | inactive | inactive | inactive | inactive | inactive
4 | CCCCC(=O)O/N=C(\Cn1ccnc1)c1ccc2ccccc2c1.Cl | Non-toxic | Non-toxic | Non-toxic | Non-toxic | Non-toxic | Non-toxic | Active | Active | Active | inactive | inactive | inactive | inactive | inactive | inactive | inactive | inactive | inactive
5 | O=C(O/N=C(\Cn1ccnc1)c1ccc2ccccc2c1)c1cccc(Br)c1 | Non-toxic | Non-toxic | Non-toxic | Non-toxic | Non-toxic | Non-toxic | inactive | Active | Active | inactive | inactive | inactive | inactive | inactive | inactive | inactive | inactive | inactive
6 | Cc1ccccc1C(=O)O/N=C(\Cn1ccnc1)c1ccc2ccccc2c1 | Non-toxic | Non-toxic | Non-toxic | Non-toxic | Non-toxic | Non-toxic | inactive | inactive | Active | inactive | inactive | Active | inactive | inactive | inactive | inactive | inactive | inactive
7 | Cl.O=C(/C=C/c1ccccc1)O/N=C(\Cn1ccnc1)c1ccc2ccccc2c1 | Non-toxic | Non-toxic | Non-toxic | Non-toxic | Non-toxic | Non-toxic | Active | Active | Active | inactive | inactive | inactive | inactive | inactive | inactive | inactive | inactive | inactive
8 | CCCCCC(=O)O/N=C(\Cn1ccnc1)c1ccc2ccccc2c1.Cl | Non-toxic | Non-toxic | Non-toxic | Non-toxic | Non-toxic | Non-toxic | inactive | inactive | inactive | inactive | inactive | inactive | inactive | inactive | inactive | inactive | inactive | inactive
9 | COc1ccccc1C(=O)O/N=C(\Cn1ccnc1)c1ccc2ccccc2c1 | Non-toxic | Non-toxic | Non-toxic | Non-toxic | Non-toxic | Non-toxic | inactive | Active | Active | Active | Active | Active | inactive | Active | Active | inactive | inactive | inactive
10 | C/C=C(\C)C(=O)O/N=C(\Cn1ccnc1)c1ccc2ccccc2c1.Cl | Non-toxic | Non-toxic | Non-toxic | Non-toxic | Non-toxic | Non-toxic | inactive | inactive | inactive | inactive | inactive | inactive | inactive | inactive | inactive | inactive | Active | inactive
11 | COc1ccc(C(=O)O/N=C(\Cn2ccnc2)c2ccc3ccccc3c2)cc1 | Non-toxic | Non-toxic | Non-toxic | Non-toxic | Non-toxic | Non-toxic | inactive | inactive | inactive | inactive | inactive | inactive | inactive | inactive | Active | inactive | inactive | inactive
12 | Cl.O=C(ON=C(Cn1ccnc1)c1ccc2ccccc2c1)C1CCCCC1 (mixture of isomers) | Non-toxic | Non-toxic | Non-toxic | Non-toxic | Non-toxic | Non-toxic | inactive | Active | Active | inactive | inactive | inactive | inactive | Active | Active | inactive | inactive | inactive
